A selection: hits, their analogues and other compounds. The true share with any hit is near 2.5%.
SUMO1-SIM PPI: modulators of SUMO1 protein-protein interactions, primary screen, biochemical, uHTS; AID 602429, 2012; inhibition, % at 20 µM; Small ubiquitin-related modifier 1 (Homo sapiens), P63165; SUMO1 binding to a labelled peptide, TR-FRET, 1 h; 360,000 tested, 0.33% active; in the data active means inhibition above about 37%
Target sequence (P63165 whole entry, looked up): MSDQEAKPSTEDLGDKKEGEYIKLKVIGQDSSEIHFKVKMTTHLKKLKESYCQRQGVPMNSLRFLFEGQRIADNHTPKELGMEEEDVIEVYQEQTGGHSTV
Pemphigus Ab inh: inhibitors of pemphigus antibody binding to DSG3, primary screen, biochemical, bead-based, flow cytometry, scFv-GFP. Desmoglein-3 (Homo sapiens), P32926. DSG3-coupled beads, scFv-anti-DSG3-GFP binding; active compounds read low. binding (percent of control), % at 10 µM. 310,000 tested, 0.48% active. AID 588358, 2011;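 active means binding more than 3 SD below its plate's average and above zero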;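 further: hits lower antibody fragment binding to DSG3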
DNMT1 block: human DNMT1 methyltransferase inhibitors, primary screen, biochemical, molecular beacon, fluorescence, HinP1I cleavage, uHTS; DNA (cytosine-5)-methyltransferase 1 (Homo sapiens), P26358; inhibition (reported as % activation of signal), % at 10 µM; 360,000 tested, 0.83% active; AID 588458, 2011; in the data active means inhibition above about 50%
HCV NS3 hel inh: inhibitors of HCV NS3 helicase, primary screen, biochemical, Cy5 molecular beacon fluorescence; Hepatitis C virus NS3 helicase; NS3 helicase DNA unwinding; inhibition, % at 10.9 µM; 290,000 tested, 0.56% active; AID 1800, 2009;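 active means inhibition above the mean of all tested compounds plus 3 SD, set per campaign, cut at about 35% in these data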;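 further: 0% = DMSO wells and 100% = thioflavine S control wells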
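Assay system – hepatitis C virus NS3 helicase domain fragment enzyme · Buffer or medium – MOPS pH 6.5, MgCl2, DTT, Tween20, BSA · Reagent – Cy5/quencher beacon DNA duplex and ATP to start · Compound – single 10.9 µM dose · Timing – 1 h at 25 °C · Technique – Cy5 beacon fluorescence read at start and 1 h · Measure – % inhibition of unwinding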
UHRF1 binding: UHRF1 methylated DNA binding inhibitors, primary screen, counter-screen for MBD2 inhibitor project, biochemical, TR-FRET, human UHRF1, single concentration. E3 ubiquitin-protein ligase UHRF1 (Homo sapiens), Q96T88. UHRF1 binding to methylated oligo. inhibition, % at 4.4 µM. 370,000 tested, 0.75% active; in the data active means inhibition above about 21%;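 further: UHRF1 SRA domain binding a hemimethylated CpG hairpin DNA probe; 0% = median of test compound wells and 100% = reference inhibitor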
MBD2 DNA inh: inhibitors of MBD2 binding to methylated DNA, primary screen, biochemical, TR-FRET, DNA-binding domain, human; MBD2 binding to methylated oligonucleotide; Methyl-CpG-binding domain protein 2 (Homo sapiens), Q9UBB5; inhibition, % at 4.4 µM; 370,000 tested, 0.31% active; in the data active means inhibition above about 13%
Target sequence (Q9UBB5 whole entry, looked up, the tested form may be a part): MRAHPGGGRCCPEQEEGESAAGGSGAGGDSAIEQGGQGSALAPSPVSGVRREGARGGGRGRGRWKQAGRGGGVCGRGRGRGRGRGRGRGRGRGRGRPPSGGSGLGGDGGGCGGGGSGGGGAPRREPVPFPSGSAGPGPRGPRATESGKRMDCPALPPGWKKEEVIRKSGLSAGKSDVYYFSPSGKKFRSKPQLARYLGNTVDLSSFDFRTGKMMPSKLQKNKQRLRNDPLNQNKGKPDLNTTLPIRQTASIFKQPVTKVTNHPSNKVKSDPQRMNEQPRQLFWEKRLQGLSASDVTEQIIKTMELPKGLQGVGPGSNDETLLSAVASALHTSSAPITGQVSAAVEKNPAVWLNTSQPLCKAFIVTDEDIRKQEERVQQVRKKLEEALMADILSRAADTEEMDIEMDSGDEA
An asterisk follows results filed as active; ? = inconclusive; . = not tested or not shown.

SMILES | SUMO1-SIM PPI | Pemphigus Ab inh | DNMT1 block | HCV NS3 hel inh | UHRF1 binding | MBD2 DNA inh
CCOC(=O)c1sc2nc[nH]c(=O)c2c1C | 0.5 | 110.5 | 2.4 | -4.6 | -4.2 | -3.2
CN(Cc1c(C(=O)N/N=C/c2ccccc2O)nnn1-c1nonc1N)C1CCCCC1 | 2.9 | 100.3 | 59.2* | . | 0.9 | -6.2
CCN1C(=O)/C(=C\c2ccc(-c3ccc([N+](=O)[O-])cc3OC)o2)SC1=Nc1cccc(C(=O)O)c1 | 54.2* | 99.2 | -18.8 | 16.4 | 2.7 | -3.4
O=C(O)CCCNC(=O)/C=C/c1ccco1 | -1.1 | 93.0 | 87.8* | 9.8 | 57.8* | 10.8
O=C1C=C(N2CCOCC2)c2cccc3cccc1c23 | -34.0 | 103.5 | 5.0 | . | -13.3 | -12.7
CCn1c(SCc2nc3sc(C(=O)O)c(C)c3c(=O)[nH]2)nc2ccccc21 | 40.7* | 96.1 | 43.8 | 7.3 | 24.9* | 6.9
COc1ccc(-c2csc(Nc3ccc(S(N)(=O)=O)cc3)n2)cc1 | 2.4 | 87.8* | -33.0 | -11.5 | 0.3 | -0.2
C=CCn1c(SCC(=O)Nc2cc(C)c(Cl)cc2OC)nnc1-c1ccco1 | 6.3 | 92.6 | -4.4 | -13.7 | -0.7 | 1.8
O=C(O)CC1c2ccccc2CCN1S(=O)(=O)c1cccs1 (stereo not given) | 5.3 | 104.1 | 1.5 | . | 23.8* | 7.7
CSCCC1NC(=O)N(C(C)C(=O)Nc2cc(Cl)cc(Cl)c2)C1=O (stereo not given) | 0.5 | 122.8 | -1.4 | 1.9 | 23.9* | 5.5
Cc1ccc(S(=O)(=O)CC(=O)c2cc3cccc(C)c3oc2=O)cc1 | -23.5 | 48.7* | 5.0 | 30.3 | 0.5 | -4.5
COc1ccc(C(=O)CC(=O)C(=O)Nc2ccc(OC)c(Cl)c2)cc1 | -3.1 | 85.5 | 0.0 | 33.5 | -0.5 | 3.7
CN(C)c1oc(-c2ccc(Cl)cc2)nc1S(=O)(=O)c1ccccc1 | 4.0 | 100.2 | 0.5 | 1.2 | 25.4* | 10.1
COCC(C)n1c(C)cc(C(=O)COC(=O)c2nn(C)c(=O)c3ccccc23)c1C (stereo not given) | -11.3 | 63.5* | -2.4 | . | -6.0 | 4.1
COc1ccccc1NC(=O)CSc1nnc(CCC(=O)Nc2ccccc2F)n1C | 0.9 | 92.3 | 3.0 | 17.7 | 20.7* | 3.5
CC(=O)c1cccc(N=Cc2c(O)ccc3ccccc23)c1 | -6.1 | 118.5 | -5.1 | 3.0 | -0.4 | -3.6
N#Cc1ccc(/C=C/C(=O)c2ccc3c(c2)OCO3)cc1 | -5.0 | 93.2 | 6.1 | -11.8 | 25.6* | -2.0
COc1ccc(C2=Nc3ccccc3N(C(=O)c3cccnc3)C2C(=O)NC2CCCC2)cc1 (stereo not given) | -14.6 | . | . | . | 22.6* | 11.8
C[C@H](NC(=O)c1ccco1)C(=O)Nc1nnc(SCc2ccccc2)s1 | 3.3 | 112.2 | 0.3 | . | 4.2 | -1.3
Cc1c(N=C2C=C(Br)C(=O)C(Br)=C2)c(=O)n(-c2ccccc2)n1C | 11.2 | ? | -5.9 | 27.1 | 55.7* | 18.5*
N#Cc1ccsc1NC(=O)COC(=O)c1ccc2ccccc2c1 | 1.8 | 62.5* | -0.4 | 3.4 | -1.2 | 5.2
Cn1c(C(=O)O)cc2c(=O)n3ccccc3nc21 | -12.2 | 98.6 | 1.0 | 4.0 | -1.6 | -3.2
CNC(=O)c1sc(-c2ccccc2)nc1C | -7.6 | 101.4 | -0.9 | 4.5 | 33.1* | 0.1
CC(=O)c1ccc(NC(=O)CN2C(=O)/C(=C/C=C/c3ccccc3)SC2=S)cc1 | -0.8 | 80.2* | -4.7 | 27.2 | 5.5 | 1.7
CCO/C(C)=N/Oc1cccc(N(C)C)c1 | 2.1 | . | -15.7 | . | 28.6* | -3.6
SMILES | SUMO1-SIM PPI | Pemphigus Ab inh | DNMT1 block | HCV NS3 hel inh | UHRF1 binding | MBD2 DNA inh
C#CCn1c(=NC(=O)c2sc3ccccc3c2Cl)sc2cc(S(N)(=O)=O)ccc21 | -1.8 | 108.9* | 48.4 | 4.2 | 3.3 | 0.6
COc1ccc(NC(=O)CN(c2ccccc2C)S(C)(=O)=O)c(OC)c1 | -3.4 | 103.8 | 0.8 | 2.0 | 1.0 | -0.8
COc1ccc(-n2nnnc2-c2cn(C)nc2C(F)(F)F)cc1 | 0.4 | 111.1 | 6.6 | 11.0 | -0.5 | 0.5
CC(C)CCn1c(COc2ccccc2)n[nH]c1=S | 2.0 | 102.8 | 0.2 | 7.3 | 21.4* | 0.3
CC(C)C[C@@H](COCc1ccc(Cl)cc1)N1CCN(C(=O)c2ccc(C(F)(F)F)cc2)CCC1=O | -0.7 | . | . | . | 0.7 | -2.3
COc1ccc(C(=O)NC2CCN(S(=O)(=O)c3ccccc3F)CC2)cc1 | 0.6 | 118.6 | -1.7 | 8.1 | 3.1 | -1.0
Cn1c(CN2CCCC2)c(C#N)c2ccccc21 | 3.4 | 108.0 | 29.3 | 1.0 | 65.2* | -3.6
COc1cccc(/C=N/NC(=O)CSc2nnc(C)n2-c2ccccc2)c1OC | -0.6 | 103.8 | 2.9 | 4.5 | -1.2 | -2.7
CN(C)S(=O)(=O)n1cc(/C=C(\NC(=O)c2ccccc2F)C(=O)N2CCOCC2)c2ccccc21 | 1.2 | 17.8* | 3.0 | 1.4 | 2.8 | 2.9
OCCOCCOc1ccc(-c2nn[nH]n2)cc1 | 0.5 | 97.6 | -0.3 | -0.5 | 23.6* | -0.9
COc1ccc(N2CCN(C(=S)Nc3cccc(C)c3C)CC2)cc1 | 2.8 | 48.6* | 10.7 | 10.6 | 3.8 | 1.6
CNc1nc(-c2ccccc2)[n+](-c2ccc(C)cc2)s1 | 0.5 | 1.4* | 4.1 | -2.7 | -0.2 | 2.2
COc1cc2ccccc2cc1C(=O)NC(=S)Nc1nnn(C)n1 | -3.1 | -8.3* | -0.1 | -10.9 | 2.7 | 4.4
C=CCn1c(SCCCCCC)nc(O)cc1=O | 1.6 | 98.8 | 11.3 | 14.1 | 0.9 | -0.6
O=C(Nc1ccc(C(=O)N2CCCC2)cc1)C1CCC1 | 1.8 | 92.7 | 3.5 | . | 22.8* | 5.1
COC(=O)CNc1nc(Cl)nc(Nc2ccc(Cl)cc2)n1 | 1.3 | 75.5* | 15.8 | -0.3 | -1.4 | 0.5
CN(C)Cc1c(C(=O)N/N=C/c2cccc3ccccc23)nnn1-c1nonc1N | 4.2 | 56.2* | -2.2 | 14.7 | 0.4 | -2.3
Cc1[nH]n(-c2cccc(Cl)c2)c(=O)c1-c1ccccc1 | 3.8 | 101.8 | 1.6 | -8.4 | 38.7* | -2.9
O=C(CCCN1C(=O)/C(=C/c2cccs2)SC1=S)Nc1cccnc1 | -11.0 | 68.2* | -0.2 | 10.6 | -1.4 | 4.5
Cc1ccc(NC(=O)c2cc3ccccc3oc2=N)cc1 | -2.1 | 89.5 | 3.5 | 6.6 | 1.9 | -1.5

Source: PubChem (several laboratories)
